Source: PubChem (The Scripps Research Institute Molecular Screening Center)
UHRF1 MBD2 ctr: UHRF1 methylated DNA binding inhibitors, primary screen, counter-screen for MBD2 inhibitor project, biochemical, TR-FRET, human UHRF1, single concentration | inhibition, % at 4.4 µM | E3 ubiquitin-protein ligase UHRF1 (Homo sapiens), Q96T88 | AID 687016, 2013 | UHRF1 binding to methylated oligo | actives 0.75% (n = 370,000); in the data active = inhibition above about 21%;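 note: UHRF1 SRA domain binding a hemimethylated CpG hairpin DNA probe; 0% = median of test compound wells and 100% = reference inhibitor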
Target sequence (Q96T88 whole entry, looked up, the tested form may be a part): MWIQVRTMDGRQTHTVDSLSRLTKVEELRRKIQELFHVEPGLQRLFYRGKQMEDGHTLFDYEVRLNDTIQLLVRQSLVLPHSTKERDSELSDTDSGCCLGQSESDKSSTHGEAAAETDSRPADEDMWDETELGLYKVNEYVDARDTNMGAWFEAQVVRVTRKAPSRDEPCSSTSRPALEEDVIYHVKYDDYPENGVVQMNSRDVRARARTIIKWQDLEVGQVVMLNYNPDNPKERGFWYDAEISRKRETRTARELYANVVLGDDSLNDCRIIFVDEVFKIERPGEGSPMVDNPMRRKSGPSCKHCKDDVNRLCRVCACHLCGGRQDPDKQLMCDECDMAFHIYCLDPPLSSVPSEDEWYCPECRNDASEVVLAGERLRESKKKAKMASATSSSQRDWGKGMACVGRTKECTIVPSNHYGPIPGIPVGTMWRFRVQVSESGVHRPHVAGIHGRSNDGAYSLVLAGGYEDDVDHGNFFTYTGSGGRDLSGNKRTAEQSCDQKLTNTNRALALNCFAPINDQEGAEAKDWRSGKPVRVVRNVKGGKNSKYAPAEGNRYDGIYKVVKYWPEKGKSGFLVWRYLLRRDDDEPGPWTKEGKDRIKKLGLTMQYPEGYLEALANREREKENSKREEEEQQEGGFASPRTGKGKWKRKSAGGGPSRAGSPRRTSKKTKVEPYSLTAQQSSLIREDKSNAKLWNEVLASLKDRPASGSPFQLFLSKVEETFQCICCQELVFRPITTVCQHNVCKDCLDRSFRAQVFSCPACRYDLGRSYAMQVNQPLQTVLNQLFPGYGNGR
TDP2 absorb: human TDP2 enzyme inhibitors, primary screen, biochemical, epi absorbance, recombinant enzyme; Tyrosyl-DNA phosphodiesterase 2 (Homo sapiens), O95551; T5PNP hydrolysis, p-nitrophenol absorbance 415 nm; inhibition, % at 12.8 µM; actives 0.34% (n = 370,000); AID 720702, 2013;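 active = inhibition above the mean of all tested compounds plus 3 SD, set per campaign, cut at about 25% in these data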;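 note: 0% = DMSO with enzyme and 100% = buffer with substrate but no TDP2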
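Incubation: 2 h at 37 °C; Test system: recombinant human TDP2; Quantity: enzyme 120 nM; Read-out basis: percent inhibition; Medium: 50 mM Tris-HCl pH 7.5 with Mg2+, KCl, DTT, BSA; Repeats: single replicate; Compound: 12.8 µM single point, 1% DMSO; Signal: epi absorbance; Reagent: 5 mM T5PNP chromogenic substrate; Benchmarks: no-enzyme high, DMSO-plus-enzyme low.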
LEDGF integ inh: blockers of LEDGF/p75-dependent integrase strand transfer – biochemical, TR-FRET, high throughput, primary screen. TR-FRET IN-LEDGF/p75 DNA integration, Eu/Cy5. actives 0.64% (n = 370,000). inhibition, % at 3.7 µM. AID 743269, 2014;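 active = inhibition above the screen-wide mean plus 3 SD, cut at about 13% in these data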;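 note: signal is the Cy5 over europium emission ratio at 671 and 618 nm; 0% = plate median of compound wells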
MBD2 DNA inh: inhibitors of MBD2 binding to methylated DNA, primary screen, biochemical, TR-FRET, DNA-binding domain, human; actives 0.31% (n = 370,000); MBD2 binding to methylated oligonucleotide; inhibition, % at 4.4 µM; in the data active = inhibition above about 13%
Active calls of the source: *. Only some compounds are listed: those with a hit (about 1.6% of all), similar ones and a draw of the others.

For C=CCn1c(SCC(=O)c2ccc(-c3ccccc3)cc2)nnc1-c1ccc(OC)cc1 the results were UHRF1 MBD2 ctr -1, TDP2 absorb -4, LEDGF integ inh 2 and MBD2 DNA inh 0.
O=C(O)c1sccc1Oc1ccc(NS(=O)(=O)c2cccc(F)c2)cc1 was read as UHRF1 MBD2 ctr 31*, TDP2 absorb -5, LEDGF integ inh -3 and MBD2 DNA inh 11.
`C[C@H](O)[C@@H]1C(=O)N2CCc3c([nH]c4c(-c5ccccc5)cccc34)[C@@H]2C[C@@H]1N(C)C(=O)NC1CCCCC1` gave UHRF1 MBD2 ctr 1, TDP2 absorb 1, LEDGF integ inh 1 and MBD2 DNA inh -6.
For CCNc1ccc2noc3c2c1C(=O)c1ccccc1-3 the results were UHRF1 MBD2 ctr -35, TDP2 absorb 11, LEDGF integ inh -11 and MBD2 DNA inh -19.
Cc1ccc(S(=O)(=O)/N=C2\C=C(NS(=O)(=O)c3ccccc3)C(=O)c3ccccc32)cc1 was read as UHRF1 MBD2 ctr -6, TDP2 absorb 18, LEDGF integ inh 16* and MBD2 DNA inh -21.
C/C(=N\NC(=O)CN1CCCCC1)c1cccc([N+](=O)[O-])c1 was read as UHRF1 MBD2 ctr 25*, TDP2 absorb 0, LEDGF integ inh -2 and MBD2 DNA inh 0.
CN(C)c1cccc(C(=O)OCc2cc(=O)oc3cc(O)ccc23)c1 was read as UHRF1 MBD2 ctr 24*, TDP2 absorb 4, LEDGF integ inh 5 and MBD2 DNA inh 8.
Screening C=C1C(=O)[C@]23C[C@H]1CC[C@H]2[C@]1(C)CCC[C@@](C)(C(=O)OC)[C@H]1C[C@@H]3O returned UHRF1 MBD2 ctr -2, TDP2 absorb 10, LEDGF integ inh 1 and MBD2 DNA inh 3.
`CCC(=O)Nc1ccc2c(c1)C(=O)N(C)[C@@H]1CC[C@@H](CC(=O)NCCN3CCCCC3)O[C@H]1CO2` gave UHRF1 MBD2 ctr 4, TDP2 absorb 0, LEDGF integ inh 0 and MBD2 DNA inh 1.
For O=C1CC(c2ccc(O)cc2)Oc2cc(O)cc(O)c21 (stereo not drawn) the results were UHRF1 MBD2 ctr -1, TDP2 absorb 9, LEDGF integ inh 4 and MBD2 DNA inh 0.
For CCC(NC(=O)c1ccc2c(ccn2Cc2cccc(-c3ccccc3C(=O)O)c2)c1)c1ccccc1 (stereo not drawn) the results were UHRF1 MBD2 ctr 4, TDP2 absorb -9, LEDGF integ inh -3 and MBD2 DNA inh 11.
`COC(=O)[C@]12C[C@H](CC(=O)NCC3CCCCC3)C(=O)N(Cc3ccc(Cl)cc3Cl)C1=C[C@H](C1CCCC1)O[C@@H]2C` gave UHRF1 MBD2 ctr -1, TDP2 absorb -10, LEDGF integ inh -3 and MBD2 DNA inh -4.
For COc1cccc(C#Cc2ccc3c(c2)O[C@@H](CN(C)C(=O)c2ccccn2)[C@@H](C)CN([C@H](C)CO)S3(=O)=O)c1 the results were UHRF1 MBD2 ctr 22*, TDP2 absorb 6, LEDGF integ inh -1 and MBD2 DNA inh 3.
`CCCCCN1CCCCC(NC(=O)c2cccc(F)c2)C1=O` (stereo not drawn) gave UHRF1 MBD2 ctr 10, TDP2 absorb 6, LEDGF integ inh -1 and MBD2 DNA inh 5.
Cc1cccc(Nc2nc(-c3sc(C)nc3C)cs2)c1 was read as UHRF1 MBD2 ctr 25*, TDP2 absorb 1, LEDGF integ inh 1 and MBD2 DNA inh 5.
`CCNS(=O)(=O)c1ccc(NC(=O)Nc2ccccc2OC)cc1` gave UHRF1 MBD2 ctr 23*, TDP2 absorb 1, LEDGF integ inh 6 and MBD2 DNA inh 6.
`CCOc1ccc(-c2cc(CCCC(=O)NCc3ccc(C)cc3)no2)cc1` gave UHRF1 MBD2 ctr 29*, TDP2 absorb 0, LEDGF integ inh 2 and MBD2 DNA inh 1.
For COC(=O)C/C=C/[C@H](C)[C@@H](NC(=O)C(F)(F)F)c1ccccc1Br the results were UHRF1 MBD2 ctr -3, TDP2 absorb 3, LEDGF integ inh 1 and MBD2 DNA inh 2.
O=C(O)c1cc([N+](=O)[O-])ccc1Nc1ccccc1 was read as UHRF1 MBD2 ctr 3, TDP2 absorb 2, LEDGF integ inh 2 and MBD2 DNA inh -1.
Screening CCCCCCCCN1C(=O)[C@@H](CC(=O)NCc2cccs2)C[C@@]2(C(=O)OC)C1=C[C@H](C(C)(C)C)O[C@@H]2C returned UHRF1 MBD2 ctr -2, TDP2 absorb 1, LEDGF integ inh -5 and MBD2 DNA inh 0.
`COc1ccc(S(=O)(=O)N=Nc2c(O)[nH]c3ccccc23)cc1` gave UHRF1 MBD2 ctr 46*, TDP2 absorb 3, LEDGF integ inh 10 and MBD2 DNA inh 13*.
Screening Cc1cc(C(=O)Nc2ccc(Cl)c(Cl)c2)n(-c2ccccc2)n1 returned UHRF1 MBD2 ctr -1, TDP2 absorb 2, LEDGF integ inh -5 and MBD2 DNA inh 2.
For O=C(O)c1cccc(S(=O)(=O)NCc2cccs2)c1 the results were UHRF1 MBD2 ctr -1, TDP2 absorb 9, LEDGF integ inh -1 and MBD2 DNA inh -4.
For COc1ccc(-c2ccc(C(=O)NCC(C)C)c3occc23)c(C)c1 the results were UHRF1 MBD2 ctr 49*, TDP2 absorb -12, LEDGF integ inh -4 and MBD2 DNA inh 7.
Screening Cn1nc(C(F)(F)F)c(C#N)c1N1CCN(c2ccccn2)CC1 returned UHRF1 MBD2 ctr 23*, TDP2 absorb 4, LEDGF integ inh -1 and MBD2 DNA inh 9.
`COc1cccc(NS(=O)(=O)c2ccc3c(c2)C2C=CCC2C(c2ccc(C(=O)O)cc2)N3)c1` (stereo not drawn) gave UHRF1 MBD2 ctr 8, TDP2 absorb 16, LEDGF integ inh 44* and MBD2 DNA inh 1.
`COC(=O)c1ccc2nc(-c3ccc(OC)c(OC)c3)c(Cc3ccc(C)cc3)n2c1` gave UHRF1 MBD2 ctr 17, TDP2 absorb -3, LEDGF integ inh 0 and MBD2 DNA inh 9.
For CCOC(=O)[C@]12CCCCC/C=C\1N(CCc1ccc(Cl)cc1)C(=O)[C@H]2CC(=O)NCc1ccc(C)o1 the results were UHRF1 MBD2 ctr 4, TDP2 absorb -16, LEDGF integ inh 6 and MBD2 DNA inh -4.
C/C(=N/NC(=O)CSc1nc2ccccc2n1C)c1ccco1 was read as UHRF1 MBD2 ctr 83*, TDP2 absorb 6, LEDGF integ inh 1 and MBD2 DNA inh -5.
`COc1ccc(NC(=O)Cn2cc(C(C)=O)c3ccccc32)cc1` gave UHRF1 MBD2 ctr 94*, TDP2 absorb 5, LEDGF integ inh 6 and MBD2 DNA inh -4.
For CCOC(=O)C(=O)Nc1cc(C)on1 the results were UHRF1 MBD2 ctr 22*, TDP2 absorb 45*, LEDGF integ inh 8 and MBD2 DNA inh 7.
